Assay outcomes deposited in PubChem BioAssay by Sanford-Burnham Center for Chemical Genomics.
SENP7 block = inhibitors of human SENP7 protease. Q9BQF6. recombinant SENP7, Z-RLRGG-aminoluciferin luminescence, 40 min. inhibition, % at 5 µM. 1.5% of 330,000 active;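 active means inhibition above about 50% at the single test dose, limit read from the data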;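 further: plate controls were DMSO with enzyme for no effect and no enzyme buffer wells for full effect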
Target sequence (Q9BQF6 706-1050 limits assumed): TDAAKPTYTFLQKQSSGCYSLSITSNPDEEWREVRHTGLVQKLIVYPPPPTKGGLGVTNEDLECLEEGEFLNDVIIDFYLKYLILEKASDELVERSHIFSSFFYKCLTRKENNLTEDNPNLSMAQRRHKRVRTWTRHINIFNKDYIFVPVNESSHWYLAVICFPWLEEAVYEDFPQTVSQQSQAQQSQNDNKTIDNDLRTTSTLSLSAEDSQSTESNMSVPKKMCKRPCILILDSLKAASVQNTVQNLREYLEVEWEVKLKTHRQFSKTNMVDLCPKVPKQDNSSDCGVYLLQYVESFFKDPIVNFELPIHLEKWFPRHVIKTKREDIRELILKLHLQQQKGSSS
SENP1 inh = inhibitors of human SENP1 SUMO protease catalytic domain. recombinant SENP1 catalytic domain, CyPet-SUMO1-YPet FRET cleavage. inhibition, % at 10 µM. 0.21% of 360,000 active. AID 624204;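 active means inhibition at least 30% at 10 µM, raw YFP signal under a set limit, fluorescence ratio 0.5 to 1.5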;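 further: 0% = enzyme with DMSO and 100% = no enzyme wells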
Target sequence (Q9P0U3 419-644 limits assumed): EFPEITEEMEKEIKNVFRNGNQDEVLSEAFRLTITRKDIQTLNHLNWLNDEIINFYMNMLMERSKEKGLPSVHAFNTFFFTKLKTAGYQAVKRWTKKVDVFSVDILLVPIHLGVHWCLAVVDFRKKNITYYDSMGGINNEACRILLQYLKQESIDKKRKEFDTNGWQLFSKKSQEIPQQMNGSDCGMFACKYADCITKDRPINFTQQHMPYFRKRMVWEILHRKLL
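Assay system: hSENP1 catalytic domain, recombinant. Amount: SENP1 enzyme, 20 pM final. Schedule: 50 min reaction, RT, dark. Technique: FRET, CFP and YFP emission. Control set: no-enzyme wells low, DMSO-plus-enzyme wells high control.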
SENP6 block = SENP6 protease inhibition; Q9GZR1; Recombinant SENP6 catalytic domain, aminoluciferin luminescence; inhibition, % at 10 µM; 1.8% of 330,000 active; AID 2599;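 active means inhibition above about 50% at the single tested dose, limit read from the data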;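 further: plate controls were DMSO wells with enzyme for no effect and DMSO wells lacking enzyme for full effect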
SENP8 block-1 = SENP8 (human) protease inhibition. Q96LD8. inhibition, % at 20 µM. AID 602440. 0.64% of 360,000 active. recombinant SENP8, Nedd8 substrate fluorescence; in the data active means inhibition mostly above about 40%, no sharp cut-off; inactive means mostly below about 27%
SENP8 block-2 = inhibitors of human SENP8 protease | Q96LD8 | purified SENP8, Z-RLRGG-aminoluciferin cleavage, luminescence | inhibition, % at 10 µM | 1.2% of 330,000 active; in the data active means inhibition above about 50%
SENP8 conf = confirmation of human SENP8 protease inhibitors | Recombinant SENP8, Z-RLRGG-aminoluciferin luminescence, 60 min | inhibition, % at 12.5 µM | shares compounds with SENP7 block | 40% of 6,200 active;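 active means mean inhibition across replicates above about 50%, limit read from the data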
SENP6 confirm = confirmation of human SENP6 protease inhibitors | recombinant SENP6, Z-RLRGG-aminoluciferin luminescence | 58% of 6,200 active | inhibition, % at 12.5 µM | shares compounds with SENP7 block
SENP7 confirm = human SENP7 inhibition, confirmed; shares compounds with SENP7 block; recombinant SENP7, Z-RLRGG-aminoluciferin luminescence, 40 min; inhibition, % at 12.5 µM; 69% of 6,200 active; AID 488917
Casp3 SENP sel = caspase-3 inhibition (SENP selectivity assay) | shares compounds with SENP7 block | purified caspase-3, Z-DEVD-aminoluciferin luminescence, 60 min | inhibition, % at 12.5 µM | 60% of 6,200 active;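 active means mean inhibition above about 50%, limit read from the data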;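 further: plate controls were enzyme with DMSO for no effect and wells without caspase-3 for full effect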
Luc interf = interferes with luciferase luminescence in SENP counter-screen; inhibition, % at 12.5 µM; Pre-incubated SENP8/Z-RLRGG-aminoluciferin, luciferase luminescence interference; 39% of 6,200 active; shares compounds with SENP7 block;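 active means mean inhibition above about 50% when retested at one dose, limit read from the data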;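 further: plate controls were DMSO wells with completed reaction for no effect and substrate without enzyme for full effect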
* marks the source's active call; other numbers are inactive results. Only some compounds are listed: those with a hit (about 2.5% of all), similar ones and a draw of the others.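 How the source made its calls, unless noted: active means mean inhibition above about 50% in the one-dose retest (limit read from the data); inactive means the rest.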

Clc1ccccc1Nc1nnc(-c2ccncc2)s1 was read as SENP7 block 100*, SENP1 inh 0, SENP6 block 98*, SENP8 block-1 -399, SENP8 block-2 96*, SENP8 conf 98*, SENP6 confirm 99*, SENP7 confirm 102*, Casp3 SENP sel 97* and Luc interf 34.
For O=C(Nc1sc2c(c1C(=O)O)CCCC2)c1ccc(F)cc1 the results were SENP7 block 33, SENP1 inh 0, SENP6 block 88*, SENP8 block-1 -66, SENP8 block-2 75*, SENP8 conf 88*, SENP6 confirm 86*, SENP7 confirm 94*, Casp3 SENP sel 80* and Luc interf 78*.
`c1ccc(-c2nc(-c3cccs3)[nH]c2-c2ccccc2)cc1` gave SENP7 block 0, SENP1 inh 7, SENP6 block -3, SENP8 block-1 -309 and SENP8 block-2 3.
For Oc1ccc(-c2cnc3ccccc3n2)cc1 the results were SENP7 block 71*, SENP1 inh -2, SENP6 block 90*, SENP8 block-1 -316, SENP8 block-2 84*, SENP8 conf 82*, SENP6 confirm 82*, SENP7 confirm 97*, Casp3 SENP sel 87* and Luc interf 86*.
`O=C(Nc1ccc2c(c1)OCO2)c1cccc(Cl)c1` gave SENP7 block 92*, SENP1 inh 1, SENP6 block 92*, SENP8 block-1 10, SENP8 block-2 81*, SENP8 conf -6, SENP6 confirm 87*, SENP7 confirm 98*, Casp3 SENP sel 90* and Luc interf 74*.
CCn1nc(CC(C)C)cc1C(=O)N1CCCC(Nc2ccc(OC)cc2)C1 (stereo not given) was read as SENP7 block 11, SENP1 inh 0, SENP6 block -4, SENP8 block-1 19 and SENP8 block-2 -3.
For CN(C)S(=O)(=O)c1ccc(Cl)c(NC(=O)COC(=O)CNS(=O)(=O)c2c(F)cccc2F)c1 the results were SENP1 inh -1 and SENP8 block-1 12.
Screening CCC(=O)N(c1nnc(SC(C)C(=O)Nc2ccc(N3CCOCC3)cc2)s1)C1CC1 (stereo not given) returned SENP1 inh 0 and SENP8 block-1 6.
Cc1nc2cc(-c3ccccc3)sc2c(=O)n1N was read as SENP7 block 99*, SENP1 inh 2, SENP6 block 96*, SENP8 block-1 -9, SENP8 block-2 96*, SENP8 conf 98*, SENP6 confirm 99*, SENP7 confirm 102*, Casp3 SENP sel 98* and Luc interf 97*.
Screening N=c1oc2ccc(Cl)cc2cc1C(=O)Nc1ccc(F)cc1 returned SENP7 block -13, SENP1 inh 24, SENP6 block -20, SENP8 block-1 4 and SENP8 block-2 -4.
`Oc1cccc(CN2CCOCC2)c1O` gave SENP1 inh 1 and SENP8 block-1 36.
`O=C1C(c2cc(=O)c3ccccc3[nH]2)=C(O)c2ccccc21` gave SENP7 block 100*, SENP1 inh 2, SENP6 block 98*, SENP8 block-1 23, SENP8 block-2 97*, SENP8 conf 94*, SENP6 confirm 99*, SENP7 confirm 103*, Casp3 SENP sel 96* and Luc interf 95*.
`COc1ccc(C(=O)Nc2cccc(OC)c2)cc1` gave SENP7 block 92*, SENP1 inh -1, SENP6 block 86*, SENP8 block-1 5, SENP8 block-2 79*, SENP8 conf 2, SENP6 confirm 92*, SENP7 confirm 101*, Casp3 SENP sel 96* and Luc interf 91*.
Screening CCC(C)(C)C1CCc2[nH]nc(C(=O)NCCNC(=O)OC(C)(C)C)c2C1 (stereo not given) returned SENP7 block -9, SENP1 inh 2, SENP6 block -4, SENP8 block-1 8 and SENP8 block-2 5.
For O=C(Nc1cc(Cl)ccc1N1CCOCC1)C1=COCCO1 the results were SENP7 block 1, SENP1 inh 1, SENP6 block 6, SENP8 block-1 -7 and SENP8 block-2 7.
`CCc1noc(C)c1C(=O)Nc1ccc(Cl)c(S(=O)(=O)N2CCCCC2)c1` gave SENP7 block -6, SENP1 inh 1, SENP6 block -8, SENP8 block-1 6 and SENP8 block-2 -3.
C[C@H]1COc2cccc(N(C)CCO)c2S(=O)(=O)N1 was read as SENP1 inh 2 and SENP8 block-1 16.
Screening CCCCCCCSc1nnc(N)s1 returned SENP7 block 3, SENP1 inh 1, SENP6 block -4, SENP8 block-1 8 and SENP8 block-2 -7.
O=C(N/N=C/c1ccc2c(c1)OCO2)c1cccs1 was read as SENP7 block 89*, SENP1 inh 1, SENP6 block 76*, SENP8 block-1 -148, SENP8 block-2 84*, SENP8 conf 92*, SENP6 confirm 93*, SENP7 confirm 100*, Casp3 SENP sel 94* and Luc interf 90*.
For COc1ccc(-c2ccc3oc(-c4ccsc4)cc(=O)c3c2)cn1 the results were SENP7 block 70*, SENP1 inh -1, SENP6 block 0, SENP8 block-1 inactive, SENP8 block-2 22, SENP8 conf 17, SENP6 confirm 16, SENP7 confirm 18, Casp3 SENP sel 15 and Luc interf 1.
Screening COc1cccc(-c2nc3ccccc3s2)c1O returned SENP7 block 86*, SENP1 inh -77, SENP6 block 77*, SENP8 block-1 -395, SENP8 block-2 54*, SENP8 conf 39, SENP6 confirm 58*, SENP7 confirm 96*, Casp3 SENP sel 74* and Luc interf 5.
`COc1ccccc1NC(=O)NC1(C(=O)N2CCCCC2)CCCCC1` gave SENP7 block -5, SENP1 inh 1, SENP6 block -9, SENP8 block-1 8 and SENP8 block-2 -2.
